Assays:
[1] = test system: RAW264.7; test: Cytotoxicity against mouse RAW264.7 cells at concentration required inhibit NO synthesis by MTT assay; type: cell-based
[2] = test system: RAW264.7; test: Inhibition of LPS-induced NO production in mouse RAW264.7 cells measured after 24 hrs; type: functional, cell-based
Summary of the method: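 RAW264.7 cells, harvested from 100 mm dishes, were seeded at 2 × 10^5 cells/well. They were pretreated with a range of sample concentrations for 30 min, then incubated 24 h with or without LPS at 1 µg/mL. Nitrite in the culture supernatant was measured by the Griess reaction, and IC50 was reported.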

C=C1C(=O)O[C@@H]2C[C@H](C)C(CCC(C)=O)=C[C@H](O)[C@H]12
Activity [1]: Non-toxic | IC50 ([2]; Mus musculus, RAW264.7, 24 h): 13.1 µM

C=C1C(=O)O[C@H]2C=C(CCC(C)=O)[C@H](C)C[C@H](OC(=O)CC)[C@H]12
Activity [1]: Non-toxic | IC50 ([2]; Mus musculus, RAW264.7, 24 h): 13.3 µM

C=C1C(=O)O[C@H]2C[C@@H](C)[C@@H]3[C@@H](OC(C)=O)C[C@H](O)[C@@]3(C)C[C@H]12
Activity [1]: Non-toxic | IC50 ([2]; Mus musculus, RAW264.7, 24 h): 0.25 µM

C=C1C(=O)O[C@H]2C[C@@H](C)[C@H]3[C@@H](OC(C)=O)C[C@@](C)(O)[C@@]34O[C@H]4[C@H]12
Activity [1]: Non-toxic | IC50 ([2]; Mus musculus, RAW264.7, 24 h): 26.2 µM

C=C1C(=O)O[C@H]2C[C@@H](C)[C@@H]3[C@@H](OC(C)=O)C[C@H](O)[C@@]3(C)[C@@H](OC(C)=O)[C@H]12
Activity [1]: Non-toxic | IC50 ([2]; Mus musculus, RAW264.7, 24 h): 0.11 µM

C=C1C[C@@H]2OC(=O)C(=C)[C@H]2C[C@@H]2[C@@H]1[C@@H](OC(C)=O)C[C@@]2(C)O (stereo in doubt; 5)
Activity [1]: Non-toxic

C=C1C(=O)O[C@H]2C=C(C)[C@H]3[C@@H](OC(C)=O)C[C@@](C)(O)[C@@H]3C[C@H]12 (stereo in doubt; 9) [GAILLARDIN]
IC50 ([2]; raw264.7): 2.95 µM

C=C1C(=O)O[C@H]2C=C(C)[C@@H]3CC[C@](C)(O)[C@@H]3C[C@H]12 [4-EPI-ISOINUVISCOLIDE]
Activity [1]: Non-toxic | IC50 ([2]; Mus musculus, RAW264.7, 24 h): 28.7 µM

C[C@@H]1CC[C@@H]2[C@]3(O)[C@H]1CC[C@@]3(C)C[C@@]2(C)C(=O)O [BRITANLIN C]
Activity [1]: Non-toxic | IC50 ([2]; Mus musculus, RAW264.7, 24 h): 22.8 µM

C[C@@H]1CC[C@H](O)[C@]2(O)CC[C@H](c3cc3=O)C[C@@]12C [INEARIIFOLIANONE]
Activity [1]: Non-toxic | IC50 ([2]; Mus musculus, RAW264.7, 24 h): 12.9 µM

N=C(N)NN [PIMAGEDINE]
IC50 ([2]; Mus musculus, RAW264.7, 24 h): 2.7 µM

C=C1C(=O)O[C@H]2C[C@@H](C)[C@@H]3CC[C@H](O)[C@@]3(C)C[C@H]12 [PSEUDOGUAIANOLIDE]
Activity [1]: Non-toxic | IC50 ([2]; Mus musculus, RAW264.7, 24 h): 0.1 µM

C=C1C(=O)O[C@@H]2C[C@H](C)C(CCC(C)=O)=CC[C@H]12 [TOMENTOSIN]
Activity [1]: Non-toxic | IC50 ([2]; Mus musculus, RAW264.7, 24 h): 9.15 µM

C=C1C(=O)O[C@H]2C[C@H](C)[C@@H]3CC(=O)C(C)=C3C[C@H]12 [XERANTOLIDE]
Activity [1]: Non-toxic | IC50 ([2]; Mus musculus, RAW264.7, 24 h): 35.6 µM
